In ChEMBL document CHEMBL5385965, “Discovery of novel positive allosteric modulators targeting GluN1/2A NMDARs as anti-stroke therapeutic agents” (RSC Med Chem, 2024):
Calls of active or inactive are those of the source. The rule behind the calls is not given here.

Tests used:
HT-22 [1] = assay: Neuroprotective activity against glutamate-induced excitotoxicity in mouse HT-22 cells assessed as cell viability at 1 uM preincubated for 4 hrs followed by glutamate treatment for 24 hrs by CCK8 assay (reference value: 35.56 +/- 2.12 %); type: functional; conditions: time 28 hrs, read-out: Activity
[2] = Cytotoxicity against rat PC12 cells assessed as cell viability at 10 uM incubated for 4 hrs by CCK8 assay relative to control; type: toxicity, cell-based, PC-12; conditions: read-out: Activity
PC-12 [3] = assay: Neuroprotective activity against glutamate-induced excitotoxicity in rat PC12 cells assessed as cell viability at 10 uM preincubated for 4 hrs followed by glutamate treatment for 24 hrs by CCK8 assay (reference value: 43.75 +/- 2.04 %); type: functional; conditions: time 28 hrs, read-out: Activity
HT-22 [4] = assay: Neuroprotective activity against glutamate-induced excitotoxicity in mouse HT-22 cells assessed as cell viability at 10 uM preincubated for 4 hrs followed by glutamate treatment for 24 hrs by CCK8 assay (reference value: 34.80 +/- 4.02 %); type: functional; conditions: time 28 hrs, read-out: Activity
[5] = biological target: T1, Glutamate NMDA receptor; GRIN1/GRIN2B (Homo sapiens) (UniProt Q05586+Q13224); assay: Positive allosteric modulation of GluN1/N2B (unknown origin) transfected in HEK293 cells assessed as potentiation of Glu/Gly-induced calcium influx by Cal-520 AM dye based assay; type: cell-based
Outline: (§1)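 HEK293 cells were co-transfected 1:1 with GluN1 plus GluN2A or GluN2B at 90% confluence and seeded 40 000/well on poly-D-lysine plates overnight. Cells were loaded with Cal-520 AM for 1.5 h at 37 °C, and compounds were tested at 10 μM. Responses to Glu (2 mM)/Gly (100 μM) were recorded in HEPES-buffered Tyrode's (pH 7.2) at Ex 485/Em 515 nm every 1.6 s, expressed as area under the FMAX/F0 curve.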

HT-22 [6] = assay: Neuroprotective activity against glutamate-induced excitotoxicity in mouse HT-22 cells assessed as cell viability at 0.1 uM preincubated for 4 hrs followed by glutamate treatment for 24 hrs by CCK8 assay (reference value: 30.31 +/- 2.02 %); type: functional; conditions: time 28 hrs, read-out: Activity
PC-12 [7] = assay: Neuroprotective activity against glutamate-induced excitotoxicity in rat PC12 cells assessed as cell viability at 0.1 uM preincubated for 4 hrs followed by glutamate treatment for 24 hrs by CCK8 assay (reference value: 44.89 +/- 2.08 %); type: functional; conditions: time 28 hrs, read-out: Activity
PC-12 [8] = assay: Neuroprotective activity against glutamate-induced excitotoxicity in rat PC12 cells assessed as cell viability at 1 uM preincubated for 4 hrs followed by glutamate treatment for 24 hrs by CCK8 assay (reference value: 43.19 +/- 2.98 %); type: functional; conditions: time 28 hrs, read-out: Activity
Mus musculus [9] = assay: Neuroprotective activity against tMCAO-reperfusion induced nerve injury in C57BL/6 mouse model assessed as reduction in volume of ischemia cerebral infarction at 10 mg/kg, ip measured after 22 hrs by TTC staining based analysis (reference value: 130.60 +/- 9.93 mm3); type: functional
Mus musculus [10] = assay: Neuroprotective activity against tMCAO-reperfusion induced nerve injury in C57BL/6 mouse model assessed as recovery of neurological deficit score at 10 mg/kg, ip measured after 22 hrs; type: functional, organism-based
Outline: (§2)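 Male C57BL/6 mice (6–8 weeks, 18–22 g) were randomized and given 1, 5 or 10 mg/kg i.p. in 5% DMSO, 20% PEG300, 5% Tween-80 in saline. Under isoflurane, the left MCA was occluded with a nylon monofilament for 1.5 h, then reperfused, with body temperature held at 37 °C. Neurological scores were taken after tMCAO. n=6, mean ± SD, one-way ANOVA with Dunnett's test vs vehicle.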

[11] = biological target: Glutamate NMDA receptor; GRIN1/GRIN2A (Homo sapiens) (UniProt Q05586+Q12879); assay: Positive allosteric modulation of GluN1/N2A (unknown origin) transfected in HEK293 cells assessed as potentiation of Glu/Gly-induced calcium influx by Cal-520 AM dye based assay; type: cell-based; conditions: filed as positive allosteric modulator; outline: as §1
[12] = biological target: T1, Glutamate NMDA receptor; GRIN1/GRIN2B (Homo sapiens); assay: […] of GluN1/N2B (unknown origin) transfected in HEK293 cells assessed as potentiation of Glu/Gly-induced calcium influx by Cal-520 AM dye based assay; type: cell-based; outline: as §1
[13] = biological target: Glutamate NMDA receptor; GRIN1/GRIN2A/GRIN2B (Homo sapiens) (UniProt Q05586+Q12879+Q13224); assay: Positive allosteric modulation of GluN1/N2A/N2B (unknown origin) transfected in HEK293 cells assessed as potentiation of Glu/Gly-induced calcium influx by Cal-520 AM dye based assay; type: cell-based
Mus musculus [14] = assay: Neuroprotective activity against tMCAO-reperfusion induced nerve injury in C57BL/6 mouse model assessed as reduction in volume of ischemia cerebral infarction at 10 mg/kg, ip measured after 22 hrs by TTC staining based analysis relative to control; type: functional; parameters: scale not given: the % may be the effect or the level left
Mus musculus [15] = assay: Neuroprotective activity against tMCAO-reperfusion induced nerve injury in C57BL/6 mouse model assessed as recovery of neurological deficit score at 5 to 10 mg/kg, ip measured after 22 hrs; type: functional, organism-based; conditions: dose 5-10 mg/kg; outline: as §2
Mus musculus [16] = assay: Neuroprotective activity against tMCAO-reperfusion induced nerve injury in C57BL/6 mouse model assessed as reduction in volume of ischemia cerebral infarction at 5 mg/kg, ip measured after 22 hrs by TTC staining based analysis relative to control; type: functional; parameters: scale not given: the % may be the effect or the level left
Mus musculus [17] = assay: Neuroprotective activity against tMCAO-reperfusion induced nerve injury in C57BL/6 mouse model assessed as reduction in volume of ischemia cerebral infarction at 5 mg/kg, ip measured after 22 hrs by TTC staining based analysis (reference value: 130.60 +/- 9.93 mm3); type: functional

Compound | viability at 1 µM (HT-22 [1]) [%] | viability at 4 h, 10 µM [2] [%] | viability at 10 µM (PC-12 [3]) [%] | viability at 10 µM (HT-22 [4]) [%] | Activity [5] | viability at 0.1 µM (HT-22 [6]) [%] | viability at 0.1 µM (PC-12 [7]) [%] | viability at 1 µM (PC-12 [8]) [%] | other results
COc1cc(/C=C/C(=O)NCC(O)c2ccc(O)cc2)ccc1O (configuration not stated) | 77.6 | 96.6 | 62.8 | 39.6 | inactive | 42.7 | 64.2 | 66.5 | 
CC1=NN(c2ccccc2)C(=O)C1 [EDARAVONE] |  |  |  |  |  |  |  |  | Activity (Mus musculus [9]): 68.04 mm3; Activity (Mus musculus [10]): Active
O=C(CCCCc1ccc2c(c1)OCO2)N1CCCCC1 |  |  |  |  | inactive |  |  |  | 
CCN(CC)CCCC(C)Nc1ccnc2cc(Cl)ccc12 (configuration not stated) |  |  |  |  | inactive |  |  |  | 
COc1cc(CCC(=O)CC(O)CCc2ccc(O)c(OC)c2)ccc1O (configuration not stated) [HEXAHYDROCURCUMIN] | 103 | 73.3 | 66.5 | 42.9 | inactive | 41.4 | 66 | 52.4 | Activity [11]: Active
CC(Cc1ccc(O)c(O)c1)C(C)Cc1ccc(O)c(O)c1 (configuration not stated) |  |  |  |  | inactive |  |  |  | 
O=C(CCc1ccccc1)C[C@@H](O)/C=C/c1ccccc1 |  |  |  |  | inactive |  |  |  | 
C=CCN1C[C@H](C(=O)N(CCCN(C)C)C(=O)NCC)C[C@@H]2c3cccc4[nH]cc(c34)C[C@H]21 [CABERGOLINE] | 73.8 | 94.8 | 87.5 | 37.4 | inactive | 37.7 | 63.9 | 68.2 | 
COCCCOc1ccnc(C[S+]([O-])c2nc3ccccc3[nH]2)c1C (configuration not stated) [RABEPRAZOLE] | 76.5 | 93.2 | 60.9 | 16 | inactive | 39.9 | 64.7 | 66.7 | 
COc1cc(OC/C=C(\C)CCC=C(C)C)c2ccc(=O)oc2c1 | 69 | 74.7 | 70.1 | 41.4 | inactive | 34.9 | 67.4 | 69 | 
C[C@H](CCc1ccc(O)cc1)NCCc1ccc(O)c(O)c1 |  |  |  |  | inactive |  |  |  | 
O=C(/C=C/c1ccc(O)c(O)c1)OC(Cc1ccc(O)c(O)c1)C(=O)O (configuration not stated) |  |  |  |  | inactive |  |  |  | 
O=C(/C=C/C=C/c1ccc2c(c1)OCO2)N1CCCCC1 [PIPERINE] | 87.8 | 98.3 | 35.2 | 24.5 | inactive | 36.5 | 66.2 | 57.3 | 
COc1cc(C(=O)OCCCCNC(=N)N)cc(OC)c1O |  |  |  |  | inactive |  |  |  | 
CC(C)=CCC/C(C)=C/COc1ccc2ccc(=O)oc2c1 |  |  |  |  | inactive |  |  |  | 
COc1cc(/C=C/C(=O)NCCc2ccc(O)cc2)ccc1O |  |  |  |  | inactive |  |  |  | 
COc1cc(/C=C/C(=O)NCCc2ccc(O)cc2)cc(OC)c1O |  |  |  |  | inactive |  |  |  | 
COC(=O)[C@@H](Cc1ccc(O)c(O)c1)OC(=O)/C=C/c1ccc(O)c(O)c1 [METHYL ROSMARINATE] | 80.4 | 69.6 | 53.6 | 25.6 | inactive | 46.3 | 74.1 | 75.2 | 
C=CCc1ccc(O)c(-c2ccc(O)c(CC=C)c2)c1 |  |  |  |  | inactive |  |  |  | Activity [12]: Active
CC(C)=CCC/C(C)=C/COc1c2ccoc2cc2oc(=O)ccc12 |  |  |  |  | inactive |  |  |  | 
COc1cc(CNC(=O)CCCCCCC(C)C)ccc1O [DIHYDROCAPSAICIN] | 95.4 | 104 | 102 | 43.3 | inactive | 32.6 | 66.1 | 76.1 | 
COc1ccc(C(O)CNC(=O)/C=C/c2ccccc2)cc1 (configuration not stated) |  |  |  |  | inactive |  |  |  | Activity [13]: inactive; Activity (Mus musculus [14]): 42.7%; Activity (Mus musculus [15]): Active; Activity (Mus musculus [9]): 74.83 mm3; Activity (Mus musculus [16]): 30.68%; Activity (Mus musculus [17]): 90.53 mm3; Activity [11]: Dose-Dependent Effect
N[C@@H](CC(=O)N1CCn2c(nnc2C(F)(F)F)C1)Cc1cc(F)c(F)cc1F [SITAGLIPTIN] | 71 | 95.5 | 77.8 | 52.4 | inactive | 24.8 | 62.6 | 69.5 | 
CCCCCCC/C=C/C(=O)CCc1ccc(O)c(OC)c1 |  |  |  |  | inactive |  |  |  | 
